Source: ChEMBL document CHEMBL2169846, “Design and synthesis of Pictet-Spengler condensation products that exhibit oncogenic-RAS synthetic lethality and induce non-apoptotic cell death” (Bioorg Med Chem Lett, 2012)
Active and inactive are the calls of the source. No cut-off for these calls is given here.

Tests used:
[1] = tested on: E3 ubiquitin-protein ligase Mdm2 (Homo sapiens), Q00987 [C464A]; experiment: Inhibition of Mdm2 C464A mutant at 20 ug/mL after 2 hrs by cell-based luciferase assay
[2] = target: E3 ubiquitin-protein ligase Mdm2 (Homo sapiens) (UniProt Q00987); experiment: Inhibition of wild type Mdm2 at 20 ug/mL after 2 hrs by cell-based luciferase assay
[3] = tested on: U2OS; experiment: Cytotoxicity against human U2OS cells after 48 hrs by alamar blue assay; assay type: functional; details: read-out: LC50 (the source's name)
[4] = tested on: MCF7; experiment: Cytotoxicity against human MCF7 cells after 48 hrs by alamar blue assay; assay type: functional; details: MCF7, 48 h, read-out: LC50 (the source's name)
[5] = tested on: BJeH; experiment: Cytotoxicity against human BJeH cells expressing wild type RAS at 20 ug/mL after 48 hrs by alamar blue assay; assay type: functional, cell-based
[6] = Cytotoxicity against human HT1299 cells after 48 hrs by alamar blue assay; assay type: functional; details: HT1299, 48 h, read-out: LC50 (the source's name)
[7] = tested on: HT-1080; experiment: Cytotoxicity against human HT1080 cells after 48 hrs by alamar blue assay; assay type: functional; details: HT-1080, 48 h, read-out: LC50 (the source's name)
[8] = Cytotoxicity against human BJeLR cells expressing RAS G12V mutant after 48 hrs by alamar blue assay; assay type: functional, cell-based; details: read-out: LC50 (the source's name)
[9] = tested on: RKO; experiment: Cytotoxicity against human RKO cells after 48 hrs by alamar blue assay; assay type: functional; details: read-out: LC50 (the source's name)
[10] = tested on: BJeLR; experiment: Induction of apoptosis in human BJeLR cells expressing RAS G12V mutant assessed as caspase 7 activation after 28 hrs by Apo-One assay; assay type: functional, cell-based
Summary of the method: (§1)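 BJ-TERT and BJ-TERT/LT/ST/RAS(V12) cells given compound as a two-fold, 14-point dilution series for 28 h. Alamar blue then added for viability, and caspase 3/7 activation detected by Apo-ONE in the same wells.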

[11] = tested on: BJeH; experiment: Induction of apoptosis in human BJeH cells expressing wild type RAS assessed as caspase 7 activation after 28 hrs by Apo-One assay; assay type: functional, cell-based; summary of the method: as §1
[12] = tested on: BJeH; experiment: Induction of apoptosis in human BJeH cells expressing wild type RAS assessed as caspase 3 activation after 28 hrs by Apo-One assay; assay type: functional, cell-based; summary of the method: as §1
[13] = Cytotoxicity against human BJeH cells expressing wild type RAS after 48 hrs by alamar blue assay; assay type: functional, cell-based; details: read-out: LC50 (the source's name)
[14] = tested on: BJeLR; experiment: Induction of apoptosis in human BJeLR cells expressing RAS G12V mutant assessed as caspase 3 activation after 28 hrs by Apo-One assay; assay type: functional, cell-based; summary of the method: as §1
[15] = tested on: BJeLR; experiment: Cytotoxicity against human BJeLR cells expressing RAS G12V mutant at 20 ug/mL after 48 hrs by alamar blue assay; assay type: functional, cell-based
[16] = tested on: BJeH; experiment: Cytotoxicity against human BJeH cells expressing wild type RAS at 30 uM after 24 hrs by trypan blue staining; assay type: functional, cell-based
[17] = Growth inhibition of human BJeH-LT cells expressing wild type RAS relative to control; assay type: functional
Summary of the method: (§2)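 Four cell lines treated for 48 h in a two-fold, 7-point dilution series. Viability by Alamar blue reading. LC50 and maximum growth-inhibitory efficacy were tabulated as ± SEM of triplicates.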

[18] = Growth inhibition of human BJeH cells expressing wild type RAS relative to control; assay type: functional; summary of the method: as §2
[19] = Cytotoxicity against human DRD cells expressing RAS G12V mutant; assay type: functional; details: read-out: LC50 (the source's name)
[20] = Selectivity ratio of LC50 for human BJeH cells to LC50 for human BJeLR cells expressing RAS G12V mutant; assay type: functional
Summary of the method: (§3)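 LC50 of BJ-TERT divided by LC50 of the RAS(V12)-transformed line or of DRD cells.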

[21] = tested on: HT-1080; experiment: Cytotoxicity against human HT1080 after 48 hrs by alamar blue assay in presence of deferoxamine; assay type: functional, cell-based
Summary of the method: (§4)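 HT1080 cells given the test compound together with a rescue agent: deferoxamine 152 µM, α-tocopherol 100 µM, z-VAD-fmk 45 µM or Boc-D-fmk 50 µM. Viability read out afterwards.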

[22] = tested on: HT-1080; experiment: Cytotoxicity against human HT1080 after 48 hrs by alamar blue assay in presence of Boc-D-fmk; assay type: functional, cell-based; summary of the method: as §4
[23] = Selectivity ratio of LC50 for human BJeH cells to LC50 for human DRD cells; assay type: functional; summary of the method: as §3
[24] = tested on: BJeH; experiment: Induction of reactive oxygen species production in human BJeH cells expressing wild type RAS after 18 hrs by DCF-based flow cytometric analysis; assay type: functional, cell-based
[25] = Ratio of MEL24 LC50 to compound LC50 for human BJeLR cells expressing RAS G12V mutant; assay type: functional
[26] = tested on: HT-1080; experiment: Cytotoxicity against human HT1080 after 48 hrs by alamar blue assay in presence of z-VAD-fmk; assay type: functional, cell-based; summary of the method: as §4
[27] = Cytotoxicity against human BJeLR cells expressing RAS G12V mutant; assay type: functional; details: read-out: LC50 (the source's name)
[28] = Growth inhibition of human BJeLR cells expressing RAS G12V mutant relative to control; assay type: functional; summary of the method: as §2
[29] = tested on: BJeLR; experiment: Cytotoxicity against human BJeLR cells expressing RAS G12V mutant at 30 uM at 24 hrs by trypan blue staining; assay type: functional, cell-based
Summary of the method: (§5)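 Time-course in BJ-TERT/LT/ST/RAS^V12 cells exposed for the designated times to erastin (10 µM), test compound (30 µM) or RSL3 (0.57 µM) to follow onset of death. Data representative of duplicate experiments.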

[30] = tested on: BJeLR; experiment: Cytotoxicity against human BJeLR cells expressing RAS G12V mutant at high concentration after 28 hrs by alamar blue assay; assay type: functional, cell-based
Summary of the method: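 BJ-TERT/LT/ST/RAS^V12 cells treated for 28 h across a two-fold, 14-point dilution series. Viability was read by Alamar blue, and caspase 3/7 activation was detected by Apo-ONE in the same cells.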

[31] = tested on: BJeLR; experiment: Induction of reactive oxygen species production in human BJeLR cells expressing RAS G12V mutant after 18 hrs by DCF-based flow cytometric analysis; assay type: functional, cell-based
[32] = tested on: MCF7; experiment: Cytotoxicity against human MCF7 cells at 20 ug/mL after 48 hrs by alamar blue assay; assay type: functional, cell-based
Summary of the method: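 Each cell line exposed for 48 h to a 2-fold, 12-point dilution series beginning at 20 µg/mL. Viability by Alamar blue; LC50 derived from the curves.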

[33] = Cytotoxicity against human BJeH cells expressing wild type RAS; assay type: functional; details: read-out: LC50 (the source's name)
[34] = Stability of the compound in phosphate buffered saline after 24 hrs by mass spectroscopy; assay type: physicochemical; details: buffer
[35] = Growth inhibition of human DRD cells expressing RAS G12V mutant relative to control; assay type: functional; summary of the method: as §2
[36] = Cytotoxicity against human BJeH-LT cells expressing wild type RAS; assay type: functional; details: read-out: LC50 (the source's name)
[37] = tested on: HT-1080; experiment: Cytotoxicity against human HT1080 after 48 hrs by alamar blue assay in presence of alpha-tocopherol; assay type: functional, cell-based; summary of the method: as §4
[38] = Stability of the compound assessed as GSH adduct formation after 24 hrs by mass spectroscopy; assay type: physicochemical
[39] = tested on: BJeLR; experiment: Cytotoxicity against human BJeLR cells expressing RAS G12V mutant at 30 uM at 12 hrs by trypan blue staining; assay type: functional, cell-based; summary of the method: as §5

E3 ubiquitin-protein ligase Mdm2 (Homo sapiens), Q00987 [C464A], sequence (Q00987 whole entry C464A): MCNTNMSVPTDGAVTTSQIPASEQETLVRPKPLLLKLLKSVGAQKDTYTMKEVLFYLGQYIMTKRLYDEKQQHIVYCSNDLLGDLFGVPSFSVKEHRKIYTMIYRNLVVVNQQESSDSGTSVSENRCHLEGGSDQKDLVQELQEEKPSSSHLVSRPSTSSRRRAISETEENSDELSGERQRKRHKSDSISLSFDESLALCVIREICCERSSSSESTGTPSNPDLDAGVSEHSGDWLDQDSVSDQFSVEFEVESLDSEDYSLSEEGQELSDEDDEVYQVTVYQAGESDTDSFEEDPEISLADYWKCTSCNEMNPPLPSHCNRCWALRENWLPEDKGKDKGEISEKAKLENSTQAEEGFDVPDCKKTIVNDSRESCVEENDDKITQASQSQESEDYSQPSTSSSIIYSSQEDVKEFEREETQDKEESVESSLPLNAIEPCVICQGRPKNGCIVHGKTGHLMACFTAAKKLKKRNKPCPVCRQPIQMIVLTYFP
E3 ubiquitin-protein ligase Mdm2 (Homo sapiens), sequence (Q00987 whole entry, looked up): as the sequence (Q00987 whole entry C464A) above, with A464C counted along it

## CC(C=O)C1c2c(c3ccccc3n2C(=O)OC(C)(C)C)CCN1C(=O)OC(C)(C)C (configuration not stated)
[1]
  inhibition: inactive
[2]
  inhibition: inactive
[3]
  CC50: 10 µM
[4]
  CC50: 11.4 µM
[5]
  Activity: inactive
[6]
  CC50: 46.7 µM
[7]
  CC50: 13.7 µM
[8]
  CC50: 46.7 µM
[9]
  CC50: 7.7 µM

## CN1C(=O)C(C2NCCc3c2[nH]c2ccccc32)C(=O)N(C)C1=O (configuration not stated)
[10]
  Activity: Active
[1]
  inhibition: inactive
[2]
  inhibition: inactive
[11]
  Activity: Active
[3]
  CC50: 29.4 µM
[4]
  CC50: 31.2 µM
[12]
  Activity: Active
[13]
  CC50: 32.2 µM
[6]
  CC50: 32.8 µM
[7]
  CC50: 16.5 µM
[8]
  CC50: 23.3 µM
[9]
  CC50: 30.9 µM
[14]
  Activity: Active

## CN1C(=O)C(Cc2nccc3c4ccccc4n(C)c23)C(=O)N(C)C1=O
[1]
  inhibition: inactive
[2]
  inhibition: inactive
[3]
  CC50: 14.2 µM
[4]
  CC50: 57.1 µM
[5]
  Activity: inactive
[6]
  CC50: 57.5 µM
[15]
  Activity: inactive
[7]
  CC50: 57.1 µM
[9]
  CC50: 15.4 µM

## COC(OC)C1c2[nH]c3ccccc3c2CCN1C(=O)OCc1ccccc1 (configuration not stated)
[1]
  inhibition: inactive
[2]
  inhibition: inactive
[3]
  CC50: 10.2 µM
[4]
  CC50: 6.5 µM
[13]
  CC50: 52.6 µM
[6]
  CC50: 52.6 µM
[8]
  CC50: 10.2 µM
[9]
  CC50: 22.3 µM

## CC(CC1C(=O)N(C)C(=O)N(C)C1=O)C1c2c(c3ccccc3n2C(=O)OC(C)(C)C)CCN1C(=O)OC(C)(C)C (configuration not stated)
[1]
  inhibition: inactive
[2]
  inhibition: inactive
[3]
  CC50: 12.1 µM
[4]
  CC50: 9.8 µM
[5]
  Activity: inactive
[6]
  CC50: 16.9 µM
[7]
  CC50: 14.6 µM
[8]
  CC50: 35.2 µM
[9]
  CC50: 11.4 µM

## CCOC(=O)C1c2c(c3ccccc3n2C)CCN1C(=O)OC (configuration not stated)
[16]
  Activity: inactive
[10]
  Activity: inactive
[1]
  inhibition: inactive
[17]
  growth inhibition (GI): 8.5%
[18]
  growth inhibition (GI): 22.1%
[19]
  CC50: 102 µM
[20]
  Ratio: 10
[2]
  inhibition: inactive
[21]
  Activity: inactive
[22]
  Activity: Active
[11]
  Activity: inactive
[23]
  Ratio: 3
[24]
  Activity: Active
[25]
  Ratio: 4
[26]
  Activity: Active
[12]
  Activity: inactive
[13]
  CC50: 63.2 µM
[27]
  CC50: 20.3 µM
[6]
  CC50: 30 µM
[28]
  growth inhibition (GI): 98.7%
[29]
  Activity: Active
[30]
  Activity: Active
[8]
  CC50: 6.3 µM
[31]
  Activity: Active
[32]
  Activity: inactive
[33]
  CC50: 179 µM
[34]
  Stability: Stable
[9]
  CC50: 31.6 µM
[35]
  growth inhibition (GI): 67%
[36]
  CC50: 266 µM
[37]
  Activity: inactive
[14]
  Activity: inactive
[38]
  Stability: Stable
[39]
  Activity: Active
